Key:
Assay type in all cases: functional, cell-based
HeLa = test: Cytotoxicity against human HeLa cells assessed as growth inhibition after 24 hrs by MTT assay
Outline: (§1)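 Exponentially growing cells (A549 lung CCL-185, DU145 prostate HTB-81, HeLa cervical CCL-2, MCF7 breast HTB-22) exposed to a range of compound concentrations for 24 h; viability read by MTT. 5-Fluorouracil served as positive control. IC50 taken as concentration giving 50% drop in cell number versus untreated control cultures.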

A549 = test: Cytotoxicity against human A549 cells assessed as growth inhibition after 24 hrs by MTT assay; settings: A549, 24 h; outline: as §1
MCF7 = test: Cytotoxicity against human MCF7 cells assessed as growth inhibition after 24 hrs by MTT assay; settings: MCF7, 24 h; outline: as §1
DU-145 = test: Cytotoxicity against human DU145 cells assessed as growth inhibition after 24 hrs by MTT assay; settings: DU-145, 24 h; outline: as §1

Row | SMILES | IC50 (HeLa) [µM] | IC50 (A549) [µM] | IC50 (MCF7) [µM] | IC50 (DU-145) [µM]
1 | O=C(O)C1=Cc2ccccc2OC1(OCc1cc(-c2ccc3ccccc3c2)no1)C(F)(F)F (stereo unspecified) | > 150 | > 150 | > 150 | 140
2 | CCOC(=O)C1=Cc2ccccc2OC1(OCc1cn(-c2ccc(C)cc2)nn1)C(F)(F)F (stereo unspecified) | 25.1 | 19.7 | 26.7 | 30.2
3 | CCOC(=O)C1=Cc2ccccc2OC1(OCc1cn(-c2ccc([N+](=O)[O-])cc2)nn1)C(F)(F)F (stereo unspecified) | > 150 | > 150 | > 150 | > 150
4 | CCOC(=O)C1=Cc2ccccc2OC1(OCc1cn(-c2ccccc2)nn1)C(F)(F)F (stereo unspecified) | > 150 | > 150 | > 150 | > 150
5 | CCOC(=O)C1=Cc2ccccc2OC1(OCc1cn(-c2ccc(F)c(Cl)c2)nn1)C(F)(F)F (stereo unspecified) | 22.7 | 26.3 | 25.3 | 21.5
6 | CCOC(=O)C1=Cc2ccccc2OC1(OCc1cn(-c2cccc(C(F)(F)F)c2)nn1)C(F)(F)F (stereo unspecified) | > 150 | > 150 | > 150 | > 150
7 | CCOC(=O)C1=Cc2ccccc2OC1(OCc1cn(-c2ccc(F)cc2)nn1)C(F)(F)F (stereo unspecified) | 8.4 | 7.3 | 9.1 | 8.9
8 | CCOC(=O)C1=Cc2ccccc2OC1(OCc1cn(-c2ccc(F)c([N+](=O)[O-])c2)nn1)C(F)(F)F (stereo unspecified) | 15.6 | 11.9 | 16.2 | 13.2
9 | CCOC(=O)C1=Cc2ccccc2OC1(OCc1cn(-c2cccc(OC)c2)nn1)C(F)(F)F (stereo unspecified) | > 150 | > 150 | > 150 | > 150
10 | CCCCCCCCn1cc(COC2(C(F)(F)F)Oc3ccccc3C=C2C(=O)OCC)nn1 (stereo unspecified) | > 150 | > 150 | > 150 | > 150
11 | CCOC(=O)C1=Cc2ccccc2OC1(OCc1cn(CC(=O)Nc2ccc(C)cc2)nn1)C(F)(F)F (stereo unspecified) | 67.4 | 54.3 | > 150 | > 150
12 | CCOC(=O)C1=Cc2ccccc2OC1(OCc1cn(CC(=O)Nc2ccc(OC)cc2)nn1)C(F)(F)F (stereo unspecified) | 31.9 | 29.4 | 28.1 | 32.7
13 | CCOC(=O)C1=Cc2ccccc2OC1(OCc1cn(CC(=O)Nc2cccc(Cl)c2)nn1)C(F)(F)F (stereo unspecified) | 12.3 | 12.8 | 11.6 | 10.1
14 | CCOC(=O)C1=Cc2ccccc2OC1(OCc1cn(CC(=O)Nc2cccc(F)c2)nn1)C(F)(F)F (stereo unspecified) | > 150 | > 150 | > 150 | > 150
15 | CCOC(=O)C1=Cc2ccccc2OC1(OCc1cn(CC(=O)Nc2ccccc2F)nn1)C(F)(F)F (stereo unspecified) | 49.9 | 50.1 | 42.1 | 33.9
16 | CCOC(=O)C1=Cc2ccccc2OC1(OCc1cn(CC(=O)Nc2ccccc2Br)nn1)C(F)(F)F (stereo unspecified) | > 150 | > 150 | > 150 | > 150
17 | CCOC(=O)C1=Cc2ccccc2OC1(OCc1cn(CC(=O)Nc2ccc(I)cc2Cl)nn1)C(F)(F)F (stereo unspecified) | 26.1 | 22.3 | 28.1 | 24.4

Row | SMILES | IC50 (HeLa) [µM] | IC50 (A549) [µM] | IC50 (MCF7) [µM] | IC50 (DU-145) [µM]
18 | CCOC(=O)C1=Cc2ccccc2OC1(OCc1cn(CC(=O)NC2CCCCC2)nn1)C(F)(F)F (stereo unspecified) | 11.4 | 9.9 | 12.1 | 10.2
19 | CCOC(=O)C1=Cc2ccccc2OC1(OCc1cc(-c2ccc(F)cc2)no1)C(F)(F)F (stereo unspecified) | 42.3 | 35.5 | 48.2 | 53.5
20 | CCOC(=O)C1=Cc2ccccc2OC1(OCc1cc(-c2cccc(C(F)(F)F)c2)no1)C(F)(F)F (stereo unspecified) | 21.4 | 48.6 | 22.1 | 57.3
21 | CCOC(=O)C1=Cc2ccccc2OC1(OCc1cc(-c2ccc3ccccc3c2)no1)C(F)(F)F (stereo unspecified) | > 150 | > 150 | 65.4 | 71.8
22 | CCOC(=O)C1=Cc2ccccc2OC1(OCc1cc(-c2ccc(C)cc2)no1)C(F)(F)F (stereo unspecified) | > 150 | > 150 | > 150 | > 150
23 | CCOC(=O)C1=Cc2ccccc2OC1(OCc1cc(-c2ccc([N+](=O)[O-])cc2)no1)C(F)(F)F (stereo unspecified) | > 150 | > 150 | > 150 | > 150
24 | CCOC(=O)C1=Cc2ccccc2OC1(OCc1cc(-c2ccc(F)cc2F)no1)C(F)(F)F (stereo unspecified) | > 150 | > 150 | > 150 | > 150
25 | CCOC(=O)C1=Cc2ccccc2OC1(OCc1cc(-c2ccc(OC)cc2)no1)C(F)(F)F (stereo unspecified) | > 150 | > 150 | > 150 | > 150
26 | CCOC(=O)C1=Cc2ccccc2OC1(OCc1cc(-c2ccc(Br)cc2)no1)C(F)(F)F (stereo unspecified) | 52.3 | > 150 | > 150 | 71.7
27 | CCOC(=O)C1=Cc2ccccc2OC1(OCc1cc(-c2ccc(Cl)cc2)no1)C(F)(F)F (stereo unspecified) | 12.3 | 19.1 | 18.2 | 18.2
28 | Cc1ccc(-c2cc(COC3(C(F)(F)F)Oc4ccccc4C=C3C(=O)O)on2)cc1 (stereo unspecified) | 33.4 | 51.2 | 30.1 | 41.4
29 | O=C(O)C1=Cc2ccccc2OC1(OCc1cc(-c2ccc(F)cc2F)no1)C(F)(F)F (stereo unspecified) | > 150 | > 150 | > 150 | > 150
30 | O=C(O)C1=Cc2ccccc2OC1(OCc1cc(-c2ccc(F)cc2)no1)C(F)(F)F (stereo unspecified) | > 150 | > 150 | 64.2 | 168
31 | O=C(O)C1=Cc2ccccc2OC1(OCc1cc(-c2cccc(C(F)(F)F)c2)no1)C(F)(F)F (stereo unspecified) | > 150 | > 150 | > 150 | 155
32 | COc1ccc(-c2cc(COC3(C(F)(F)F)Oc4ccccc4C=C3C(=O)O)on2)cc1 (stereo unspecified) | > 150 | 36.2 | 35.2 | 42
33 | O=C(O)C1=Cc2ccccc2OC1(OCc1cc(-c2ccc([N+](=O)[O-])cc2)no1)C(F)(F)F (stereo unspecified) | > 150 | > 150 | > 150 | 100
34 | O=c1[nH]cc(F)c(=O)[nH]1 [FLUOROURACIL] | 1.8 | 1.9 | 1.8 | 1.9
